The record followed here is ChEMBL document CHEMBL1914444, “Chemical synthesis, biological evaluation and structure-activity relationship analysis of azaisoindolinones, a novel class of direct enoyl-ACP reductase inhibitors as potential antimycobacterial agents” (Bioorg Med Chem, 2011).

Converted amounts (≈) assume the structure as drawn.

For assay [1], the target named is T1, Enoyl-[acyl-carrier-protein] reductase [NADH] (Mycobacterium tuberculosis) (UniProt P9WGR1).
T1 sequence (whole entry): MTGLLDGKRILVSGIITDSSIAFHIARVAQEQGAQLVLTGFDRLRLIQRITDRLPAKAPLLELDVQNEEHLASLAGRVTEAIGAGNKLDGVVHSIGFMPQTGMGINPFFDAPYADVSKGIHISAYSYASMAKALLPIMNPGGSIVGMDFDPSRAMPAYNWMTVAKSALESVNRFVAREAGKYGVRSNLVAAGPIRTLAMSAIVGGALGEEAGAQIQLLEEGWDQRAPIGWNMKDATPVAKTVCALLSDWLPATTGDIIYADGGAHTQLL
The assay can be described thus: Inhibition of Mycobacterium tuberculosis InhA using 2-trans-decenoyl-CoA as substrate at 30 uM after 5 mins by spectrophotometry. In short, it runs like this:
(§1)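 Recombinant M. tuberculosis InhA expressed in E. coli (70 nM) was pre-incubated with NADH and compound in 30 mM PIPES, 150 mM NaCl, pH 6.8, 25 °C, with 0.5% final DMSO. Substrate was 2-trans-decenoyl-CoA. Activity was followed as the decrease in A340; initial rates gave % inhibition versus control. Run in triplicate.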

Assay [2] addresses T1, Enoyl-[acyl-carrier-protein] reductase [NADH] (Mycobacterium tuberculosis). The assay can be described thus: Inhibition of Mycobacterium tuberculosis InhA using 2-trans-decenoyl-CoA as substrate at 100 uM after 5 mins by spectrophotometry. The essentials:
as §1

For assay [3], the system named is Mycobacterium tuberculosis. The assay can be described thus: Antimycobacterial activity Mycobacterium tuberculosis H37Rv after 6 days by MTT colorimetric assay. To be noted: 144 h. It counts as functional, organism-based.

The inhibition is the percentage by which the read-out fell short of the control. A high value points to strong suppression. By MIC is commonly meant the lowest concentration found to suppress growth. Turning to `CCCCCCCCCCCCOc1cccc(C2(O)NC(=O)c3cnccc32)c1` (racemic), the inhibition is 12% in assay [1] and 27% in assay [2]. In assay [3], this compound displayed an MIC of 156 µM (≈ 64 µg/mL).

By IC50 is commonly meant the concentration that gives 50% inhibition. Consider `CCCCCCCCCCCCc1cccc(C2(O)NC(=O)c3cnccc32)c1` (racemic), for which, in assay [3], the half-maximal inhibitory concentration (IC50) is 7 µM and the minimal inhibitory concentration (MIC) is 9.8 µM (≈ 3.87 µg/mL).

For the compound `CCCCCCCCCCCCCCCCCCOc1cccc(C2(O)NC(=O)c3cnccc32)c1` (racemic), the inhibition in assay [1] is 28%. The same compound yielded an inhibition in assay [2] of 67%. In assay [3], this compound displayed a concentration for half-maximal inhibition (IC50) of 12 µM and a minimal inhibitory concentration (MIC) of 25 µM (≈ 12.4 µg/mL).

The compound `CCCCCCCCOc1cccc(C2(O)NC(=O)c3cnccc32)c1` (racemic) had an inhibition in assay [2] of 12%. In assay [3], this compound had a minimal inhibitory concentration (MIC) of 250 µM (≈ 88.6 µg/mL).

`CCCCCCCCCCCCOc1ccc(C2(O)NC(=O)c3cnccc32)cc1` (racemic): the inhibition in assay [1] was determined as 1%; in assay [2], 16%. This compound gave an MIC in assay [3] greater than 100 µM.

Regarding `CCCCCCCCCCCCOc1ccccc1C1(O)NC(=O)c2cnccc21` (racemic), the inhibition in assay [1] and in assay [2] was 0% throughout. Further, the minimal inhibitory concentration (MIC) in assay [3] is greater than 100 µM.

In turn, `CCCCCCCCCCCCOc1cccc(C2(OC)NC(=O)c3cnccc32)c1` (racemic) had an inhibition in assay [2] of 0%. In assay [3], this compound had a half-inhibitory concentration (IC50) of 10 µM and a minimal inhibitory concentration (MIC) of 25 µM (≈ 10.6 µg/mL).

`CCCCCCCCCCCCSc1cccc(C2(O)NC(=O)c3cnccc32)c1` (racemic) had an inhibition in assay [1] of 15%. Also, the inhibition in assay [2] was determined as 66%. Moreover, in assay [3], half-maximal inhibition (IC50) was put at 6.5 µM and it took 12.5 µM (≈ 5.33 µg/mL) to inhibit growth (MIC).

`CCCCCCCCCCCCCCCCCCSc1cccc(C2(O)NC(=O)c3cnccc32)c1` (racemic): the inhibition in assay [1] worked out at 26%. For the same compound, the MIC in assay [3] was greater than 100 µM.

Turning to `CCCCCCCCCCCCNc1cccc(C2(O)NC(=O)c3cnccc32)c1` (racemic), the figures for the inhibition in assay [1] and in assay [2] were 1% and 9%, respectively. Also, in assay [3], the MIC is greater than 100 µM.

For `CCCCCCCCCCCCN1C(=O)c2cnccc2C1(O)c1ccccc1` (racemic), the inhibition is 0% in assay [1] and 13% in assay [2]. The compound further returned a half-inhibitory concentration (IC50) in assay [3] of 4.5 µM. Also, the MIC in assay [3] was 12.5 µM (≈ 4.93 µg/mL).

For `CCCCCCCCCCCCCCC1(O)NC(=O)c2cnccc21` (racemic), the inhibition in assay [2] worked out at 10%. The same compound yielded an MIC in assay [3] greater than 100 µM.

Take `CCCCCCCCCCCCOC1(c2ccccc2)NC(=O)c2cnccc21` (racemic): the inhibition in assay [1] was 20%. In addition, in assay [3], the half-inhibitory concentration (IC50) was found to be 9.5 µM and the MIC amounted to 25 µM (≈ 9.86 µg/mL).

In assay [3], `O=C(O)c1cn(C2CC2)c2cc(N3CCNCC3)c(F)cc2c1=O` [CIPROFLOXACIN] showed an MIC of 2.5 µM (≈ 0.828 µg/mL).

`NNC(=O)c1ccncc1` [ISONIAZID]: the MIC in assay [3] amounted to 0.6 µM (≈ 0.0823 µg/mL).
